Screens (PubChem)
Rows were chosen to be rich in hits. Some 2.5% of all compounds tested hit in one or more screens of this group.
SENP6 inh: SENP6 protease inhibitors, primary screen, biochemical, luminescence, uHTS; inhibition, % at 10 µM; Recombinant SENP6 catalytic domain, aminoluciferin luminescence; Sentrin-specific protease 6 (Homo sapiens), Q9GZR1; 330,000 compounds, 1.8% hits;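 active = inhibition above about 50% at the single tested dose, limit read from the data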;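 also: plate controls were DMSO wells with enzyme for no effect and DMSO wells lacking enzyme for full effect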
SENP8 block-1: SENP8 protease inhibitors, primary screen, biochemical, luminescence. purified SENP8, Z-RLRGG-aminoluciferin cleavage. inhibition, % at 10 µM. AID 2540, 2010. 330,000 compounds, 1.2% hits; in the data active = inhibition above about 50%
Target sequence (Q96LD8 whole entry, looked up): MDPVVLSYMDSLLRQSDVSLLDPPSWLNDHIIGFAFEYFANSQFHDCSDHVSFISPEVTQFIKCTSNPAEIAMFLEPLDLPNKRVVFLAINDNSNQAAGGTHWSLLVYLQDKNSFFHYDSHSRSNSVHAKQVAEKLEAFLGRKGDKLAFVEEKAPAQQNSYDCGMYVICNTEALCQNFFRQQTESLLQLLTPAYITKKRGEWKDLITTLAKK
SENP1 inh: human SENP1 catalytic domain inhibitors, primary screen, biochemical, FRET, uHTS; recombinant SENP1 catalytic domain, CyPet-SUMO1-YPet FRET cleavage; 360,000 compounds, 0.21% hits; AID 624204, 2012; inhibition, % at 10 µM; Sentrin-specific protease 1 (Homo sapiens), Q9P0U3;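 active = inhibition at least 30% at 10 µM, raw YFP signal under a set limit, fluorescence ratio 0.5 to 1.5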;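 also: 0% = enzyme with DMSO and 100% = no enzyme wells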
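Compound: 10 µM single point, 0.5% DMSO; Test system: hSENP1 catalytic domain, recombinant; Timing: 50 min reaction at room temperature; Technique: FRET, CFP and YFP emission; Control set: no-enzyme wells low, DMSO-plus-enzyme wells high control.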
SENP7 inh: SENP7 protease inhibitors, primary screen, biochemical, luminescence, uHTS; Sentrin-specific protease 7 (Homo sapiens), Q9BQF6; recombinant SENP7, Z-RLRGG-aminoluciferin luminescence, 40 min; inhibition, % at 5 µM; 330,000 compounds, 1.5% hits; AID 434973, 2010;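 active = inhibition above about 50% at the single test dose, limit read from the data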;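 also: plate controls were DMSO with enzyme for no effect and no enzyme buffer wells for full effect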
SENP8 block-2: human SENP8 protease inhibitors, primary screen, biochemical, fluorescence, Nedd8 protein substrate, uHTS; recombinant SENP8; Sentrin-specific protease 8 (Homo sapiens), Q96LD8; 360,000 compounds, 0.64% hits; inhibition, % at 20 µM; in the data active = inhibition mostly above about 40%, no sharp cut-off; inactive = mostly below about 27%
Active calls of the source: *; / = no result shown.

SMILES	SENP6 inh	SENP8 block-1	SENP1 inh	SENP7 inh	SENP8 block-2
Oc1ccc(/C=N/N(Cc2ccccc2)c2ccccc2)c(O)c1O	/	/	1	/	56*
Oc1ccc(/C=N/Nc2ccc(Cl)nn2)c(O)c1O	20	5	5	4	49*
COc1ccc(-c2nc3ccccc3nc2-c2ccc(OC)cc2)cc1	-5	-1	-92	2	-306
O=C1OC(C(Cl)(Cl)Cl)Nc2ccccc21 (stereo not drawn)	/	/	2	/	-248
O=C(Nc1nc2cc3c(cc2s1)OCCO3)C1CCCCC1	27	-3	0	19	8
CCN(Cc1ccc2c(c1)OCO2)C(=O)/C=C/c1cccc(Br)c1	-6	-13	0	-4	2
COc1ccc(Nc2ccccc2N)cc1	33	-7	34*	-7	-20
Cc1c(NC(=O)COC(=O)c2cccn2C)c(=O)n(-c2ccccc2)n1C	-2	-1	0	-2	12
Cc1cc(Br)cn2c(Cc3ccccc3)c(-c3ccccc3)nc12	/	/	-3	/	1
CCCCOc1ncnc2c1[nH]c1ccc(C)cc12	16	-5	-1	51*	-364
COC(=O)c1sccc1NC(=O)/C=C/c1ccc(Cl)cc1	74*	58*	3	95*	-40
CCN(CC)C(=O)Oc1ccc2oc(=O)cc(-c3cc4cccc(OC)c4o3)c2c1	5	-3	1	-3	-101
COc1ccc(C2=NC(c3ccccc3)CO2)cc1 (stereo not drawn)	70*	63*	/	50*	/
O=C(O)C1CCN(S(=O)(=O)c2ccc(N3CCC(O)CC3)c([N+](=O)[O-])c2)CC1	-13	-1	2	0	8
CN1CCSc2ccc(C(=O)Nc3cccc(F)c3)cc21	94*	83*	-38	90*	-418
O=C1/C(=C\c2ccc([N+](=O)[O-])cc2)CCc2ccccc21	82*	91*	2	87*	33
Cc1csc(NC(=O)C(NC(=O)c2ccccc2F)C(C)C)n1 (stereo not drawn)	-3	-5	3	-4	6
Cc1ccc(N2Cc3ccccc3C2=S)cc1	54*	44	-1	59*	1
COc1ccc(NC(=O)C2CCC(N3C(=O)C4C5C=CC(C5)C4C3=O)CC2)cc1 (stereo not drawn)	-7	2	3	2	20
CCOc1ccc(Nc2nc(N)c3ccccc3n2)cc1	96*	96*	1	101*	-13
COC1=CC(=O)C(OC)=C(OC)C1=O	/	/	-24	/	41*
CC1=NN(c2ccc(N)cc2)C(=O)C1	28	5	-2	18	68*
Nc1ccc(Oc2ncccn2)cc1	31	4	1	16	82*
Cc1ccc(N=Cc2cc(Cc3ccccc3Cl)cc([N+](=O)[O-])c2O)c(O)c1	17	10	7	-8	52*
NC(=O)C1(Nc2ccc(Br)cc2)CCCC1	/	/	2	/	9
SMILES	SENP6 inh	SENP8 block-1	SENP1 inh	SENP7 inh	SENP8 block-2
COc1ccc(-c2csc(C)n2)cc1	-34	-11	2	19	16
O=c1cc(-c2ccc(O)cc2)oc2c(O)c(O)c(O)c(O)c12	44	24	-11	11	71*
O=C1C(SCCO)=C(SCCO)C(=O)c2ccccc21	89*	89*	4	56*	-73
C/C=C(/CCC1NCCc2c1[nH]c1ccccc21)[Si](C)(C)C (stereo not drawn)	/	/	-29	/	-422
COc1ccc(OCC(=O)NCCCCCCNC(=O)COc2ccc(OC)cc2)cc1	-9	-1	2	2	-4
CCn1cc(-c2ccnc3cc(C(=O)O)nn23)c(C)n1	-18	95*	-2	-1	-451
Cc1ccc(NC(=O)Cc2nnc(SCC(=O)NC3=NCCS3)n2C)cc1	-12	1	2	3	2
Cc1ccc(S(=O)(=O)N2CCN(C(=O)COC(=O)/C=C/c3ccc(OC(F)F)cc3)CC2)cc1	/	/	2	/	7
